Test results reported in PubChem BioAssay AID504483 (The Scripps Research Institute Molecular Screening Center, 2011).
Activity calls are given as the source filed them.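 The calls were made as follows: active = inhibition of the enzyme at or above 50% at 0.1 µM compound; inactive = the rest.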

Molecular target: Platelet-activating factor acetylhydrolase (Mus musculus) (UniProt Q60963)
Assay: mouse pPAFAH inhibition, late-stage follow-up, selectivity assay for PAFAH2 inhibitor project, cell lysate, gel-based competitive ABPP, COS-7 proteome, fluorescence (AID 504483)
Details: murine pPAFAH, gel ABPP FP-Rh, at 1 µM (top of the series)
Outline: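 System: soluble COS-7 proteome expressing murine pPAFAH. Measured by: in-gel fluorescence scan after SDS-PAGE, band integrated optical density. Probe or stimulus: rhodamine fluorophosphonate probe FP-Rh, 2 µM final. Dosing: 0.003 to 1 µM, five points. Medium: DPBS. Read-out basis: % inhibition versus DMSO control. Timing: compound 30 min at 25 °C, FP-Rh 30 min.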

Chain of Platelet-activating factor acetylhydrolase (Mus musculus) (Q60963 whole entry, looked up): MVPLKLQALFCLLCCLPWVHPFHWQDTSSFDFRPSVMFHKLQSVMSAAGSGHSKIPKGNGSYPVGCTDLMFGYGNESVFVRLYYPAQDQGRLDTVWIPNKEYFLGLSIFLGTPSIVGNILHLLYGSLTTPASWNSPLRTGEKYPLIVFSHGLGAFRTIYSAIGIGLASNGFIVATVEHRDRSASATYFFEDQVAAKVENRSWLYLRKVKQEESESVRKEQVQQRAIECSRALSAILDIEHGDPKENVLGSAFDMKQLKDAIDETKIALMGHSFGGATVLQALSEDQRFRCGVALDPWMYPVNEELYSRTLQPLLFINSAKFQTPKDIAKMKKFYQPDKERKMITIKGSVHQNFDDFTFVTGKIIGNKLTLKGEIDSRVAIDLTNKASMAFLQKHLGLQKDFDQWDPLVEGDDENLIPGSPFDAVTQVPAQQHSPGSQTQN

Compound: O=C(N1CCCC1)n1ncc(-c2ccc(-c3ccccc3)cc2)n1
- inhibition: 85% (inactive)
